From ChEMBL document CHEMBL1909504, “New series of isoniazid hydrazones linked with electron-withdrawing substituents” (Eur J Med Chem, 2011)
In brackets after ≈: the same amount, converted by molar mass.

Tests used:
[1] = test system: Mycobacterium tuberculosis; assay: Antimycobacterial activity against Mycobacterium tuberculosis CNTC My 331/88 ATCC 27294 after 14 days; type: functional; conditions: CNTC My 331/88 ATCC 27294, 336 h
How it was run: (§1)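 Sula semi-synthetic medium at 37 °C. Compounds were dissolved in DMSO (max. 5% DMSO in water) and added to the medium at 1000, 500, 250, 125, 62, 31, 16, 8, 4, 2 and 1 μmol L⁻¹. MIC was read after 7, 14 and 21 days of incubation at 37 °C. Strains came from the Czech National Collection of Type Cultures.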

[2] = test system: Mycobacterium tuberculosis; assay: Antimycobacterial activity against Mycobacterium tuberculosis CNTC My 331/88 ATCC 27294 after 21 days; type: functional; conditions: CNTC My 331/88 ATCC 27294, 504 h; how it was run: as §1
Mycobacterium avium [3] = assay: Antimycobacterial activity against Mycobacterium avium CNTC My 330/88 after 14 days; type: functional; conditions: CNTC My 330/88, 336 h; how it was run: as §1
Mycobacterium avium [4] = assay: Antimycobacterial activity against Mycobacterium avium CNTC My 330/88 after 21 days; type: functional; conditions: CNTC My 330/88, 504 h; how it was run: as §1
Mycobacterium kansasii [5] = assay: Antimycobacterial activity against Mycobacterium kansasii CNTC My 335/80 after 7 days; type: functional; conditions: 168 h
How it was run: (§2)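 MIC in Sula semi-synthetic medium at 37 °C. M. kansasii 6509/96 is a clinical isolate; M. kansasii CNTC My 235/80 comes from the Czech national collection. Compounds were dissolved in DMSO (max. 5% DMSO in water) and tested at 1000, 500, 250, 125, 62, 31, 16, 8, 4, 2 and 1 μmol L⁻¹. MIC was read after 7, 14 and 21 days.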

Mycobacterium kansasii [6] = assay: Antimycobacterial activity against Mycobacterium kansasii CNTC My 335/80 after 14 days; type: functional; conditions: 336 h; how it was run: as §2
Mycobacterium kansasii [7] = assay: Antimycobacterial activity against Mycobacterium kansasii CNTC My 335/80 after 21 days; type: functional; conditions: 504 h; how it was run: as §2
Mycobacterium kansasii [8] = assay: Antimycobacterial activity against Mycobacterium kansasii 6509/96 isolate after 7 days; type: functional; conditions: 6509/96, 168 h; how it was run: as §2
Mycobacterium kansasii [9] = assay: Antimycobacterial activity against Mycobacterium kansasii 6509/96 isolate after 14 days; type: functional; conditions: 6509/96, 336 h; how it was run: as §2
Mycobacterium kansasii [10] = assay: Antimycobacterial activity against Mycobacterium kansasii 6509/96 isolate after 21 days; type: functional; conditions: 6509/96, 504 h; how it was run: as §2
HepG2 = assay: Cytotoxicity against human HepG2 cells by MTT assay; type: cell-based
How it was run: (§3)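 MTT viability assay in RPMI-1640 without phenol red with 10% FCS and 2 mM L-glutamine, at 37 °C and 5% CO₂. HepG2 seeded at 5×10³ cells/well; fresh human PBMC at 2.0×10⁵ cells/well. After 24 h, cells were exposed overnight in serum-free medium, then given MTT (2 mg mL⁻¹) for 4 h. Formazan dissolved in DMSO, OD540 minus OD620, compared with untreated controls. IC50 taken from dose-response curves; two independent experiments, 4–8 parallels.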

PBMC = assay: Cytotoxicity against human PBMC by MTT assay; type: cell-based; how it was run: as §3
[11] = Selectivity index, ratio of IC50 for human HepG2 cells to MIC for Mycobacterium tuberculosis CNTC My 331/88 ATCC 27294; type: functional
How it was run: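 HepG2 human hepatoma cells in RPMI-1640 without phenol red with 10% FCS, 2 mM L-glutamine and gentamycin, at 37 °C and 5% CO₂. Seeded at 5×10³ cells/well and grown 24 h, then treated overnight in serum-free medium. Read-out was MTT (4 h), formazan dissolved in DMSO, OD540 minus OD620. IC50 was taken from dose-response curves, two experiments with 4–8 parallels. MIC was measured in Sula medium.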

[12] = Stability of compound in 0.01 M HCl buffer assessed as pseudo-first order rate constant at pH 2 by UV-vis spectroscopic analysis; type: physicochemical
How it was run: (§4)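 Hydrolytic stability followed by diode-array UV-vis at 37 ± 0.1 °C on ca. 5×10⁻⁵ mol L⁻¹ solutions. Ionic strength was set to 1 mol L⁻¹ with KCl; buffer pH was checked with a glass electrode. Spectra recorded over 200–500 nm with time. Pseudo-first-order k_obs was fitted from the absorbance-time curve at 267 nm.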

[13] = Stability of compound in 0.007 M HCl buffer assessed as pseudo-first order rate constant at pH 2.16 by UV-vis spectroscopic analysis; type: physicochemical; how it was run: as §4
[14] = Stability of compound in 0.005 M HCl buffer assessed as pseudo-first order rate constant at pH 2.3 by UV-vis spectroscopic analysis; type: physicochemical; how it was run: as §4
[15] = Stability of compound in 0.001 HCl buffer assessed as pseudo-first order rate constant at pH 3 by UV-vis spectroscopic analysis; type: physicochemical; how it was run: as §4
[16] = Stability of compound in 0.0005 HCl buffer assessed as pseudo-first order rate constant at pH 3.3 by UV-vis spectroscopic analysis; type: physicochemical; how it was run: as §4
[17] = Stability of compound in methoxyacetate buffer assessed as pseudo-first order rate constant at pH 3.35 by UV-vis spectroscopic analysis; type: physicochemical; how it was run: as §4
[18] = Stability of compound in acetate buffer assessed as pseudo-first order rate constant at pH 4.55 by UV-vis spectroscopic analysis; type: physicochemical; how it was run: as §4
[19] = Stability of compound in phosphate buffer assessed as pseudo-first order rate constant at pH 5.81 by UV-vis spectroscopic analysis; type: physicochemical; how it was run: as §4
[20] = Stability of compound in imidazole buffer assessed as pseudo-first order rate constant at pH 7.23 by UV-vis spectroscopic analysis; type: physicochemical; how it was run: as §4
[21] = Stability of compound in N-Methylmorpholine buffer assessed as pseudo-first order rate constant at pH 7.86 by UV-vis spectroscopic analysis; type: physicochemical; how it was run: as §4
[22] = Stability of compound in TRIS buffer assessed as pseudo-first order rate constant at pH 8.92 by UV-vis spectroscopic analysis; type: physicochemical; how it was run: as §4
[23] = Stability of compound in carbonate buffer assessed as pseudo-first order rate constant at pH 9.71 by UV-vis spectroscopic analysis; type: physicochemical; how it was run: as §4
[24] = Stability of compound in 0.005 M KOH buffer assessed as pseudo-first order rate constant at pH 11.7 by UV-vis spectroscopic analysis; type: physicochemical; how it was run: as §4
[25] = Stability of compound in 0.1 M KOH buffer assessed as pseudo-first order rate constant at pH 13 by UV-vis spectroscopic analysis; type: physicochemical; how it was run: as §4

| SMILES | MIC [1] [µM] | MIC [2] [µM] | MIC (Mycobacterium avium [3]) [µM] | MIC (Mycobacterium avium [4]) [µM] | MIC (Mycobacterium kansasii [5]) [µM] | MIC (Mycobacterium kansasii [6]) [µM] | MIC (Mycobacterium kansasii [7]) [µM] | MIC (Mycobacterium kansasii [8]) [µM] | MIC (Mycobacterium kansasii [9]) [µM] | MIC (Mycobacterium kansasii [10]) [µM] | also measured |
| --- | --- | --- | --- | --- | --- | --- | --- | --- | --- | --- | --- |
| COc1cccc(N/C=N/NC(=O)c2ccncc2)c1 | 2 (≈ 0.541 µg/mL) | 2 (≈ 0.541 µg/mL) | 500 (≈ 135 µg/mL) | 500 (≈ 135 µg/mL) | 250 (≈ 67.6 µg/mL) | 500 (≈ 135 µg/mL) | 1000 (≈ 270 µg/mL) | 16 (≈ 4.32 µg/mL) | 16 (≈ 4.32 µg/mL) | 16 (≈ 4.32 µg/mL) |  |
| COc1ccc(N/C=N/NC(=O)c2ccncc2)cc1 | 2 (≈ 0.541 µg/mL) | 4 (≈ 1.08 µg/mL) | 500 (≈ 135 µg/mL) | 500 (≈ 135 µg/mL) | 250 (≈ 67.6 µg/mL) | 500 (≈ 135 µg/mL) | 1000 (≈ 270 µg/mL) | 16 (≈ 4.32 µg/mL) | 16 (≈ 4.32 µg/mL) | 32 (≈ 8.65 µg/mL) |  |
| O=C(N/N=C/Nc1ccc(Br)cc1)c1ccncc1 | 2 (≈ 0.638 µg/mL) | 4 (≈ 1.28 µg/mL) | 500 (≈ 160 µg/mL) | 500 (≈ 160 µg/mL) | 125 (≈ 39.9 µg/mL) | 250 (≈ 79.8 µg/mL) | 500 (≈ 160 µg/mL) | 32 (≈ 10.2 µg/mL) | 32 (≈ 10.2 µg/mL) | 32 (≈ 10.2 µg/mL) |  |
| O=C(N/N=C/Nc1ccc(Br)c(F)c1)c1ccncc1 | 1 (≈ 0.337 µg/mL) | 1 (≈ 0.337 µg/mL) | 250 (≈ 84.3 µg/mL) | 250 (≈ 84.3 µg/mL) | 62.5 (≈ 21.1 µg/mL) | 250 (≈ 84.3 µg/mL) | 250 (≈ 84.3 µg/mL) | 8 (≈ 2.7 µg/mL) | 8 (≈ 2.7 µg/mL) | 16 (≈ 5.39 µg/mL) | IC50 (HepG2): 162 µM; IC50 (PBMC): 326 µM; Ratio [11]: 162; Activity [12]: 0.00285 s⁻¹; Activity [13]: 0.00192 s⁻¹; Activity [14]: 0.0017 s⁻¹; Activity [15]: 0.000514 s⁻¹; Activity [16]: 0.000322 s⁻¹; Activity [17]: 0.000425 s⁻¹; Activity [18]: 0.000114 s⁻¹; Activity [19]: 0.000071 s⁻¹; Activity [20]: 0.000013 s⁻¹; Activity [21]: 0.000012 s⁻¹; Activity [22]: 0.000055 s⁻¹; Activity [23]: 0.0000445 s⁻¹; Activity [24]: 0.00011 s⁻¹; Activity [25]: 0.0000691 s⁻¹ |
| O=C(N/N=C/Nc1cccc(O)c1)c1ccncc1 | 2 (≈ 0.513 µg/mL) | 2 (≈ 0.513 µg/mL) | 500 (≈ 128 µg/mL) | 500 (≈ 128 µg/mL) | 250 (≈ 64.1 µg/mL) | 1000 (≈ 256 µg/mL) | 1000 (≈ 256 µg/mL) | 16 (≈ 4.1 µg/mL) | 32 (≈ 8.2 µg/mL) | 32 (≈ 8.2 µg/mL) |  |
| O=C(N/N=C/Nc1ccc(Cl)c(Cl)c1)c1ccncc1 | 1 (≈ 0.309 µg/mL) | 2 (≈ 0.618 µg/mL) | 250 (≈ 77.3 µg/mL) | 250 (≈ 77.3 µg/mL) | 250 (≈ 77.3 µg/mL) | 500 (≈ 155 µg/mL) | 500 (≈ 155 µg/mL) | 8 (≈ 2.47 µg/mL) | 16 (≈ 4.95 µg/mL) | 16 (≈ 4.95 µg/mL) |  |
| O=C(N/N=C/Nc1cccc(Cl)c1)c1ccncc1 | 1 (≈ 0.275 µg/mL) | 1 (≈ 0.275 µg/mL) | 500 (≈ 137 µg/mL) | 1000 (≈ 275 µg/mL) | 125 (≈ 34.3 µg/mL) | 500 (≈ 137 µg/mL) | 500 (≈ 137 µg/mL) | 16 (≈ 4.4 µg/mL) | 16 (≈ 4.4 µg/mL) | 16 (≈ 4.4 µg/mL) |  |
| O=C(N/N=C/Nc1cccc(F)c1)c1ccncc1 | 1 (≈ 0.258 µg/mL) | 1 (≈ 0.258 µg/mL) | 500 (≈ 129 µg/mL) | 1000 (≈ 258 µg/mL) | 125 (≈ 32.3 µg/mL) | 1000 (≈ 258 µg/mL) | > 1000 | 16 (≈ 4.13 µg/mL) | 16 (≈ 4.13 µg/mL) | 16 (≈ 4.13 µg/mL) |  |
| O=C(N/N=C/Nc1ccc(Cl)cc1)c1ccncc1 | 1 (≈ 0.275 µg/mL) | 1 (≈ 0.275 µg/mL) | 500 (≈ 137 µg/mL) | 1000 (≈ 275 µg/mL) | 125 (≈ 34.3 µg/mL) | 250 (≈ 68.7 µg/mL) | 1000 (≈ 275 µg/mL) | 16 (≈ 4.4 µg/mL) | 32 (≈ 8.79 µg/mL) | 32 (≈ 8.79 µg/mL) |  |
| NNC(=O)c1ccncc1 [ISONIAZID] | 1 (≈ 0.137 µg/mL) | 1 (≈ 0.137 µg/mL) | > 250 | > 250 | > 250 | > 250 | > 250 | 2 (≈ 0.274 µg/mL) | 4 (≈ 0.549 µg/mL) | 4 (≈ 0.549 µg/mL) | IC50 (HepG2): > 1000 µM |
